# According to ChEMBL document CHEMBL1649493, “Genetic and biochemical characterization of the first extended-spectrum CARB-type beta-lactamase, RTG-4, from Acinetobacter baumannii” (Antimicrob Agents Chemother, 2009):
# Columns and labels:
# Acinetobacter baumannii [1] = experiment: Antimicrobial activity against Acinetobacter baumannii by […]; format: functional
# Summary of the method: (§1)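 MICs were determined by Etest on Mueller-Hinton agar at 37°C. Where indicated, clavulanic acid or tazobactam was added at 4 μg/ml.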
# Acinetobacter baumannii [2] = experiment: Antimicrobial activity against Acinetobacter baumannii CIP70.10 harboring beta-lactamase RTG3 gene by […]; format: functional
# [3] = Activity of recombinant beta-lactamase RTG4 expressed in Escherichia coli TOP10 assessed as Ratio of Kcat to Km by nitrocefin hydrolysis assay relative to benzylpenicillin; design: scale not given: the % may be the effect or the level left
# Escherichia coli [4] = experiment: Antibacterial activity against Escherichia coli TOP10 harboring beta-lactamase RTG3 gene by Etest method; format: functional
# Summary of the method: (§2)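 MICs read by Etest on Mueller-Hinton agar plates incubated at 37°C. Recombinant E. coli TOP10 carried the cloned β-lactamase gene on plasmid pBK-CMV; the host strain alone was tested alongside.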
# Escherichia coli [5] = experiment: Antibacterial activity against Escherichia coli TOP10 harboring beta-lactamase RTG4 gene by Etest method; format: functional; summary of the method: as §2
# Escherichia coli [6] = experiment: Antibacterial activity against Escherichia coli TOP10 harboring recombinant plasmid RTG4-S69-V49 by Etest method; format: functional
# Acinetobacter baumannii [7] = experiment: Antimicrobial activity against Acinetobacter baumannii CIP70.10 by […]; format: functional
# Escherichia coli [8] = experiment: Antibacterial activity against Escherichia coli TOP10 harboring recombinant plasmid RTG4-V49 by Etest method; format: functional
# [9] = Ratio of Kcat to Km for recombinant beta-lactamase RTG4 expressed in Escherichia coli TOP10 by nitrocefin hydrolysis assay
# Acinetobacter baumannii [10] = experiment: Antimicrobial activity against Acinetobacter baumannii CIP70.10 harboring beta-lactamase RTG4 gene by […]; format: functional
# Escherichia coli [11] = experiment: Antibacterial activity against Escherichia coli TOP10 harboring recombinant plasmid RTG4-S69 by Etest method; format: functional
# Acinetobacter baumannii [12] = experiment: Antimicrobial activity against Acinetobacter baumannii CIP70.10 by […] in presence of 4 ug/ml beta-lactamase inhibitor clavulanic acid; format: functional; summary of the method: as §1
# Acinetobacter baumannii [13] = experiment: Antimicrobial activity against Acinetobacter baumannii by […] in presence of 4 ug/ml beta-lactamase inhibitor clavulanic acid; format: functional; summary of the method: as §1
# Escherichia coli [14] = experiment: Antibacterial activity against Escherichia coli TOP10 by Etest method in presence of 4 ug/ml beta-lactamase inhibitor clavulanic acid; format: functional
# Summary of the method: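 MICs by Etest on Mueller-Hinton agar plates incubated at 37°C, with clavulanic acid at a fixed 4 μg/ml. The E. coli TOP10 host was tested with recombinant plasmids carrying the cloned HindIII fragment encoding RTG-4 or its site-directed variants (T69S, A49V).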
# Acinetobacter baumannii [15] = experiment: Antimicrobial activity against Acinetobacter baumannii CIP70.10 harboring beta-lactamase RTG4 gene by […] in presence of 4 ug/ml beta-lactamase inhibitor clavulanic acid; format: functional
# Escherichia coli [16] = experiment: Antibacterial activity against Escherichia coli TOP10 harboring recombinant plasmid RTG4-S69-V49 by Etest method in presence of 4 ug/ml beta-lactamase inhibitor clavulanic acid; format: functional
# Summary of the method: (§3)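 MICs read by Etest on Mueller-Hinton agar at 37°C, with β-lactams combined with clavulanic acid at 4 μg/ml. The strains were E. coli TOP10 carrying the cloned RTG gene or the site-directed mutant plasmids (Thr69Ser, Ala49Val, or both).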
# Escherichia coli [17] = experiment: Antibacterial activity against Escherichia coli TOP10 harboring recombinant plasmid RTG4-V49 by Etest method in presence of 4 ug/ml beta-lactamase inhibitor clavulanic acid; format: functional; summary of the method: as §3
# Escherichia coli [18] = experiment: Antibacterial activity against Escherichia coli TOP10 harboring recombinant plasmid RTG4-S69 by Etest method in presence of 4 ug/ml beta-lactamase inhibitor clavulanic acid; format: functional; summary of the method: as §3
# Acinetobacter baumannii [19] = experiment: Antimicrobial activity against Acinetobacter baumannii CIP70.10 harboring beta-lactamase RTG3 gene by […] in presence of 4 ug/ml beta-lactamase inhibitor clavulanic acid; format: functional
# Escherichia coli [20] = experiment: Antibacterial activity against Escherichia coli TOP10 harboring beta-lactamase RTG3 gene by Etest method in presence of 4 ug/ml beta-lactamase inhibitor clavulanic acid; format: functional; summary of the method: as §3
# Escherichia coli [21] = experiment: Antibacterial activity against Escherichia coli TOP10 harboring beta-lactamase RTG4 gene by Etest method in presence of 4 ug/ml beta-lactamase inhibitor clavulanic acid; format: functional; summary of the method: as §3
# Escherichia coli [22] = experiment: Antibacterial activity against Escherichia coli TOP10 by Etest method; format: functional; summary of the method: as §2
# [23] = Inhibition of recombinant beta-lactamase RTG4 expressed in Escherichia coli TOP10 by benzylpenicillin hydrolysis assay
# [24] = Inhibition of recombinant beta-lactamase RTG3 expressed in Escherichia coli TOP10 by benzylpenicillin hydrolysis assay
# Acinetobacter baumannii [25] = experiment: Antimicrobial activity against Acinetobacter baumannii CIP70.10 harboring beta-lactamase RTG4 gene by […] in presence of 4 ug/ml Tazobactam; format: functional
# Acinetobacter baumannii [26] = experiment: Antimicrobial activity against Acinetobacter baumannii CIP70.10 harboring beta-lactamase RTG3 gene by […] in presence of 4 ug/ml Tazobactam; format: functional
# Acinetobacter baumannii [27] = experiment: Antimicrobial activity against Acinetobacter baumannii by […] in presence of 4 ug/ml Tazobactam; format: functional; summary of the method: as §1
# Acinetobacter baumannii [28] = experiment: Antimicrobial activity against Acinetobacter baumannii CIP70.10 by […] in presence of 4 ug/ml Tazobactam; format: functional; summary of the method: as §1
Structure (SMILES),MIC (Acinetobacter baumannii [1]) [µg/mL],MIC (Acinetobacter baumannii [2]) [µg/mL],Activity [3] [%],MIC (Escherichia coli [4]) [µg/mL],MIC (Escherichia coli [5]) [µg/mL],MIC (Escherichia coli [6]) [µg/mL],MIC (Acinetobacter baumannii [7]) [µg/mL],MIC (Escherichia coli [8]) [µg/mL],kcat/Km [9] [M⁻¹ s⁻¹],MIC (Acinetobacter baumannii [10]) [µg/mL],MIC (Escherichia coli [11]) [µg/mL],MIC (Escherichia coli [22]) [µg/mL],also measured
CO/N=C(\C(=O)N[C@@H]1C(=O)N2C(C(=O)[O-])=C(C[N+]3(C)CCCC3)CS[C@H]12)c1csc(N)n1,32,4,0.06,0.06,4,0.5,1,4,1000,64,0.5,–,–
CC1(C)S[C@@H]2[C@H](NC(=O)COc3ccccc3)C(=O)N2[C@H]1C(=O)O,–,–,–,–,–,–,–,–,2e+06,–,–,–,–
CC1(C)S[C@@H]2[C@H](NC(=O)[C@H](N)c3ccc(O)cc3)C(=O)N2[C@H]1C(=O)O [AMOXICILLIN],> 256,> 256,120,512,> 256,> 256,32,> 256,2e+06,> 256,> 256,2,MIC (Acinetobacter baumannii [12]): 8 µg/mL; MIC (Acinetobacter baumannii [13]): 32 µg/mL; MIC (Escherichia coli [14]): 2 µg/mL; MIC (Acinetobacter baumannii [15]): 32 µg/mL; MIC (Escherichia coli [16]): 32 µg/mL; MIC (Escherichia coli [17]): 32 µg/mL; MIC (Escherichia coli [18]): 32 µg/mL; MIC (Acinetobacter baumannii [19]): 32 µg/mL; MIC (Escherichia coli [20]): 4 µg/mL; MIC (Escherichia coli [21]): 32 µg/mL
CO/N=C(\C(=O)N[C@@H]1C(=O)N2C(C(=O)O)=C(COC(C)=O)CS[C@H]12)c1csc(N)n1 [CEFOTAXIME],16,8,–,0.06,0.25,0.25,8,0.25,–,16,0.25,0.06,–
CO/N=C(\C(=O)N[C@@H]1C(=O)N2C(C(=O)[O-])=C(C[n+]3cccc4c3CCC4)CS[C@H]12)c1csc(N)n1 [CEFPIROME],32,2,0.03,0.06,1,0.25,2,1,500,64,0.25,0.06,–
CC(C)(O/N=C(\C(=O)N[C@@H]1C(=O)N2C(C(=O)[O-])=C(C[n+]3ccccc3)CS[C@H]12)c1csc(N)n1)C(=O)O [CEFTAZIDIME],8,4,–,0.12,1,0.5,2,1,–,16,0.5,0.12,–
CO/N=C(\C(=O)N[C@@H]1C(=O)N2C(C(=O)O)=C(COC(N)=O)CS[C@H]12)c1ccco1 [CEFUROXIME],–,–,–,2,4,2,–,2,–,–,2,2,–
CC(=O)OCC1=C(C(=O)O)N2C(=O)[C@@H](NC(=O)Cc3cccs3)[C@H]2SC1 [CEPHALOTHIN],–,–,0.04,4,64,8,–,64,6000,–,8,4,–
O=C(O)[C@H]1/C(=C/CO)O[C@@H]2CC(=O)N21 [CLAVULANIC ACID],–,–,–,–,–,–,–,–,–,–,–,–,IC50 [23]: 70 nM; IC50 [24]: 100 nM
C[C@@H](O)[C@H]1C(=O)N2C(C(=O)O)=C(SCCNC=N)C[C@H]12 [IMIPENEM ANHYDROUS],0.25,0.25,–,–,–,–,0.25,–,–,0.25,–,–,–
CCN1CCN(C(=O)N[C@@H](C(=O)N[C@@H]2C(=O)N3[C@@H]2SC(C)(C)[C@@H]3C(=O)O)c2ccccc2)C(=O)C1=O [PIPERACILLIN],> 256,> 256,35,32,> 256,> 256,16,> 256,500000,> 256,> 256,1,MIC (Acinetobacter baumannii [25]): > 256 µg/mL; MIC (Acinetobacter baumannii [26]): 128 µg/mL; MIC (Acinetobacter baumannii [27]): > 256 µg/mL; MIC (Acinetobacter baumannii [28]): 4 µg/mL
CC1(C)[C@H](C(=O)O)N2C(=O)C[C@H]2S1(=O)=O [SULBACTAM],–,–,–,–,–,–,–,–,–,–,–,–,IC50 [23]: 1500 nM; IC50 [24]: 200 nM
C[C@]1(Cn2ccnn2)[C@H](C(=O)O)N2C(=O)C[C@H]2S1(=O)=O [TAZOBACTAM],–,–,–,–,–,–,–,–,–,–,–,–,IC50 [23]: 350 nM; IC50 [24]: 100 nM
CC1(C)S[C@@H]2[C@H](NC(=O)[C@H](C(=O)O)c3ccsc3)C(=O)N2[C@H]1C(=O)O [TICARCILLIN],> 256,> 256,100,–,–,–,8,–,1.5e+06,> 256,–,–,MIC (Acinetobacter baumannii [12]): 8 µg/mL; MIC (Acinetobacter baumannii [13]): > 256 µg/mL; MIC (Escherichia coli [14]): 2 µg/mL; MIC (Acinetobacter baumannii [15]): > 256 µg/mL; MIC (Escherichia coli [16]): > 256 µg/mL; MIC (Escherichia coli [17]): > 256 µg/mL; MIC (Escherichia coli [18]): > 256 µg/mL; MIC (Acinetobacter baumannii [19]): > 256 µg/mL; MIC (Escherichia coli [20]): 16 µg/mL; MIC (Escherichia coli [21]): > 256 µg/mL
